Converted amounts (≈) assume the structure as drawn.

Common to all, as to assay type: functional
The species named for assay [1] is Homo sapiens. The assay can be described thus: Evaluation for its inhibitory effect on proliferation of human lymphoblast namalva cells. The conditions noted are these: read-out: ID50 (the source's name).
Assay [2] has as its system FM3A. The assay can be described thus: Evaluation for its inhibitory effect on proliferation of murine mammary carcinoma (FM3A) cells. The conditions noted are these: Mus musculus, read-out: ID50 (the source's name).
The species entered for assay [3] is Homo sapiens. The assay can be described thus: Evaluation for its inhibitory effect on proliferation of human lymphoblast Raji cells. As to conditions: read-out: ID50 (the source's name).
Assay [4] concerns Vaccinia virus. The assay can be described thus: Evaluation for antiviral activity against vaccinia virus in primary rabbit kidney cell culture. As to conditions: Orthopoxvirus vaccinia. The essentials:
(§1)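 Primary rabbit kidney cell cultures infected with virus; the endpoint is the compound concentration that reduces virus-induced cytopathogenicity by 50%.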

For assay [5], the species on record is Oryctolagus cuniculus. The assay can be described thus: Evaluation for antiviral activity in primary rabbit kidney cell culture. As to conditions: read-out: Min cytotoxic concentration.
The subject of assay [6] is Human alphaherpesvirus 2. The assay can be described thus: Evaluation for antiviral activity against herpes simplex virus type 2 (strain G) in primary rabbit kidney cell culture. Summed up: as §1
For assay [7], the system named is L1210. The assay can be described thus: Evaluation for its inhibitory effect on proliferation of murine leukemia L1210 cells. The conditions noted are these: Mus musculus, read-out: ID50 (the source's name).
Assay [8] deals with Vesicular stomatitis virus. The assay can be described thus: Evaluation for antiviral activity against vesion stomatitis virus in primary rabbit kidney cell culture. The essentials: as §1
In assay [9] the test system is Human alphaherpesvirus 1. The assay can be described thus: Evaluation for antiviral activity against herpes simplex virus type 1 (strain KOS) in primary rabbit kidney cell culture. The essentials:
as §1

For the compound `Cn1cc(NC(=O)c2nc(NC(=O)CNC(=N)N)cn2C)nc1C(=O)NCCC(=N)N.O=S(=O)(O)O`, the IC50 was 261 µg/mL in assay [1], greater than 500 µg/mL in [2], 316 µg/mL in assay [3] and 238 µg/mL in assay [7]. Besides, the MIC in [4] is 300 µg/mL; in assay [6], greater than 400 µg/mL; in assay [8], greater than 400 µg/mL; in assay [9] it was greater than 400 µg/mL. Moreover, in assay [5], the MCC is greater than 400 µg/mL.
With `Cn1cc(NC(=O)CNC(=N)N)cc1C(=O)Nc1cn(C)c(C(=O)NCCC(=N)N)n1.O=S(=O)(O)O`, the IC50 in [1], in [2], in assay [3] and in assay [7] was greater than 100 µg/mL in each case. Moreover, the MIC in assay [4] was 40 µg/mL; in [6], no less than 200 µg/mL; in assay [8], no less than 200 µg/mL; in assay [9] it was no less than 200 µg/mL. Also, the MCC in assay [5] came out at 200 µg/mL.
As to `Cl.Cn1cc(NC(=O)c2cc(N)cn2C)cc1C(=O)NCCC(=N)N`, the IC50 came to 36 µg/mL in [1], 327 µg/mL in assay [2], 43 µg/mL in assay [3] and 276 µg/mL in assay [7]. For the same compound, the MIC in [4] was 20 µg/mL; in assay [6], 150 µg/mL; in assay [8] it was no less than 400 µg/mL; in assay [9], 150 µg/mL. Further, in [5], the MCC turned out to be 400 µg/mL.
As for `Nc1ccnc2c1ncn2[C@@H]1C[C@H](CO)[C@@H](O)[C@H]1O`, the MIC in assay [4] is 0.3 µg/mL (≈ 1.14 µM); in [6] it was no less than 400 µg/mL; in [9], 200 µg/mL (≈ 757 µM). For the same compound, the MCC in assay [5] is greater than 400 µg/mL.
Turning to `Cl.Cl.Cn1cc(NC(=O)c2cc(NC(=O)c3cc(NC=O)cn3C)cn2C)cc1C(=O)NCCC(=N)N`, the IC50 was found to be 22 µg/mL in assay [1], 31 µg/mL in assay [2], 24 µg/mL in [3] and 27 µg/mL in assay [7]. Moreover, the MIC in assay [4] is 0.2 µg/mL; in [6] it was 70 µg/mL; in assay [8], no less than 200 µg/mL; in assay [9], 70 µg/mL. For the same compound, the MCC in assay [5] came out at 200 µg/mL.
As for `Cn1cc(NC(=O)c2cc(NC(=O)C[N+](C)(C)C)cn2C)cc1C(=O)NCCC(=N)N.[Cl-]`, the IC50 was greater than 1000 µg/mL in [2], 504 µg/mL in [3] and 543 µg/mL in assay [7]. For the same compound, the MIC in assay [4] is 20 µg/mL; in assay [6], greater than 200 µg/mL; in assay [8], greater than 400 µg/mL; in assay [9], greater than 200 µg/mL. Besides, the MCC in [5] was no less than 400 µg/mL.
As to `CC[N+](CC)(CC)CC(=O)Nc1cc(C(=O)Nc2cc(C(=O)NCCC(=N)N)n(C)c2)n(C)c1.[Cl-]`, the IC50 in assay [1] worked out at 180 µg/mL; in assay [2], 334 µg/mL; in assay [3] it was 252 µg/mL; in assay [7] it was 222 µg/mL. Further, the MIC in assay [4] was 300 µg/mL; in assay [6], 300 µg/mL; in [8], greater than 400 µg/mL; in assay [9], 300 µg/mL. Moreover, in assay [5], the MCC was greater than 400 µg/mL.
Regarding `Cl.Cn1cc(NC(=O)c2nc(NC(=O)c3nc(NC(=O)CNC(=N)N)cn3C)cn2C)nc1C(=O)NCCC(=N)N`, the IC50 in assay [1] turned out to be 100 µg/mL; in [2], 46 µg/mL; in [3], 52 µg/mL; in assay [7], 42 µg/mL. The MIC in assay [4], in assay [6], in assay [8] and in assay [9] was no less than 100 µg/mL each time. Further, the MCC in [5] is 100 µg/mL.
For the compound `Cl.Cn1cc(NC(=O)c2nc(NC(=O)CNC(=N)N)cn2C)cc1C(=O)NCCC(=N)N`, the IC50 in assay [1], in assay [2], in assay [3] and in assay [7] was greater than 100 µg/mL each time. The MIC in assay [4] was 40 µg/mL; in assay [6] it was greater than 400 µg/mL; in assay [8], greater than 400 µg/mL; in assay [9], greater than 400 µg/mL. Also, the MCC in assay [5] was greater than 400 µg/mL.
As for `Nc1ncnc2c1ncn2C[C@H](O)CO` [(S)-DHPA], the MIC was 70 µg/mL (≈ 335 µM) in [4], greater than 400 µg/mL in assay [6], 20 µg/mL (≈ 95.6 µM) in assay [8] and greater than 400 µg/mL in [9]. Moreover, the MCC in assay [5] was greater than 400 µg/mL.
Consider `Cl.Cn1cc(NC(=O)c2cc(NC(=O)c3cc(N)cn3C)cn2C)cc1C(=O)NCCC(=N)N` [DEFORMYLDISTAMYCIN], for which the IC50 in [1] worked out at 29 µg/mL; in [2], 454 µg/mL; in [3], 32 µg/mL; in assay [7], 174 µg/mL. The MIC was 7 µg/mL in assay [4], no less than 100 µg/mL in assay [6], no less than 100 µg/mL in assay [8] and no less than 100 µg/mL in assay [9]. Moreover, the MCC in assay [5] came to 100 µg/mL.
Regarding `Cl.Cn1cc(NC(=O)c2cc(NC(=O)CNC(=N)N)cn2C)cc1C(=O)NCCC(=N)N` [NETROPSIN CHLORIDE], the IC50 in assay [1] worked out at 103 µg/mL; in [2], 321 µg/mL; in assay [3], 139 µg/mL; in assay [7], 245 µg/mL. Further, the MIC was 2 µg/mL in assay [4], no less than 40 µg/mL in assay [6], no less than 40 µg/mL in assay [8] and no less than 40 µg/mL in [9]. Further, the MCC in assay [5] came out at 40 µg/mL.
Turning to `NC(=O)c1ncn([C@@H]2O[C@H](CO)[C@@H](O)[C@H]2O)n1` [RIBAVIRIN], the MIC in assay [4] is 30 µg/mL (≈ 123 µM); in assay [6], greater than 400 µg/mL; in assay [8] it was 200 µg/mL (≈ 819 µM); in assay [9], greater than 400 µg/mL. Besides, in assay [5], the MCC is greater than 400 µg/mL.
Take `Nc1ncnc2c1ccn2[C@@H]1O[C@H](CO)[C@@H](O)[C@H]1O` [TUBERCIDIN]: the MIC in assay [4] was 0.07 µg/mL (≈ 0.263 µM); in assay [6], no less than 0.4 µg/mL; in assay [9] it was no less than 0.4 µg/mL. Also, the MCC in [5] is 0.4 µg/mL.
